Experiments:
MG63.3 cells [1] = experiment: Spontaneous; assay type: in vivo, human; conditions: orthotopically injected MG63.3 cells, 5mg/kg daily IP (Fig 6D)
In short: (§1)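 Cells were injected para-osseously into the proximal tibia: K7M2 into female BALB/c mice, human lines into female SCID-beige mice, 8-10 weeks old; MNNG at 1x10^6 cells. Mice received 5mg/kg IP rapamycin or vehicle daily, 5 days/week. Tumours were measured every 3-4 days and limbs amputated at 1.5-1.7 cm3. Survival ran from amputation, with metastasis confirmed at necropsy; Kaplan-Meier analysis, Gehan-Breslow-Wilcoxon test.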

MG63.3 cells [2] = experiment: In vitro ds-SL-mCherry reporter expression; assay type: cell-based, human; conditions: 1μM rapamycin, 5 days in culture (Fig 4B)
[3] = tested on: phosphorylation of p70S6K (Thr389); experiment: Immunoblot for phospho- and total p70S6K in K7M2 cells; assay type: cell-based, murine; conditions: concentrations as low as 0.1μM, 4 hours, immunoblot (Fig 3A)
K7M2 cells [4] = experiment: Ex vivo lung culture metastatic outgrowth, K7M2; assay type: cell-based, murine
In short: (§2)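 Tumor cells were tail-vein injected, and lung sections were then cultured ex vivo. K7M2 cells were grown in female BALB/c mice and MG63.3 in female SCID-beige mice, 8-10 weeks old. Culture media held a final 0.1uM or 1uM rapamycin, or volume-matched DMSO, refreshed every 2 days. Eight sections were imaged per condition. Burden was total GFP+ area per section normalised to day 0.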

K7M2 cells [5] = experiment: In vitro ds-SL-mCherry reporter expression; assay type: cell-based, murine; conditions: 1μM rapamycin, 5 days in culture (Fig 4A)
MNNG cells = experiment: Spontaneous; assay type: in vivo, human; conditions: orthotopically injected MNNG cells, 5mg/kg daily IP (Fig 6E)
In short: as §1

[6] = tested on: phosphorylation of p70S6K (Thr389); experiment: Immunoblot for phospho- and total p70S6K in MG63.3 cells; assay type: cell-based, human; conditions: concentrations as low as 0.1μM, 4 hours, immunoblot (Fig 3A)
K7M2 cells [7] = experiment: Spontaneous; assay type: in vivo, murine; conditions: orthotopically injected K7M2 cells, 5mg/kg daily IP (Fig 6C)
In short: as §1

[8] = Single rapamycin dose pharmacokinetic study, whole blood levels; assay type: in vivo, mice
In short: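 Naive female athymic nude mice, 8-10 weeks old, received a single 5mg/kg IP dose (n=3 per condition). Whole blood was sampled at 0, 1, 2, 6, 24 and 48 h and quantified by validated LC/MS/MS. Parameters were derived noncompartmentally: Cmax and trough read directly from the data, AUC by the log-linear trapezoidal method.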

MG63.3 cells [9] = experiment: Ex vivo lung culture metastatic outgrowth, MG63.3; assay type: cell-based, human
In short: as §2

CO[C@H]1C[C@@H]2CC[C@@H](C)[C@@](O)(O2)C(=O)C(=O)N2CCCC[C@H]2C(=O)O[C@H]([C@H](C)C[C@@H]2CC[C@@H](O)[C@H](OC)C2)CC(=O)[C@H](C)/C=C(\C)[C@@H](O)[C@@H](OC)C(=O)[C@H](C)C[C@H](C)/C=C/C=C/C=C/1C [rapamycin]
survival of mice from time of limb amputation (MG63.3 cells [1]): significantly prolonged survival
effect on ds-SL-mCherry reporter expression in vitro (MG63.3 cells [2]): no effect on reporter expression
inhibition of phosphorylation of p70S6K [3]: effectively inhibited phosphorylation of p70S6K
metastatic outgrowth in ex vivo lung culture (K7M2 cells [4]; K7M2, 0.1μM rapamycin (Fig 5B, 5C)): robustly inhibited metastatic outgrowth
metastatic outgrowth in ex vivo lung culture (K7M2 cells [4]; K7M2, 1μM rapamycin (Fig 5B, 5C)): robustly inhibited metastatic outgrowth
effect on ds-SL-mCherry reporter expression in vitro (K7M2 cells [5]): no effect on reporter expression
survival of mice from time of limb amputation (MNNG cells): significantly prolonged survival
inhibition of phosphorylation of p70S6K [6]: effectively inhibited phosphorylation of p70S6K
survival of mice from time of limb amputation (K7M2 cells [7]): significantly prolonged survival
AUC/dose equivalent value ([8]; mice, 5mg/kg IP, noncompartmental methods, predicted sufficient to inhibit p70S6K phosphorylation and exert anti-metastatic activities): 3,555 [ng*hr/ml]/[mg/kg]
whole blood concentration maintained ([8]; naïve mice, single IP dose of 5mg/kg, for 24hrs (Fig 3C)): above 0.1 μM
metastatic outgrowth in ex vivo lung culture (MG63.3 cells [9]; MG63.3, 0.1μM rapamycin (Fig 5D, 5E)): robustly inhibited metastatic outgrowth
metastatic outgrowth in ex vivo lung culture (MG63.3 cells [9]; MG63.3, 1μM rapamycin (Fig 5D, 5E)): robustly inhibited metastatic outgrowth
